Measured values as given in ChEMBL document CHEMBL1671627, “Increasing trends in antimicrobial resistance among clinically important anaerobes and Bacteroides fragilis isolates causing nosocomial infections: emerging resistance to carbapenems” (2008).
≈ marks a conversion by molar mass, not a printed value.

Columns and labels:
Assay type in all cases: functional
Finegoldia magna [1] = assay: Antibacterial activity against beta-lactamase producing Finegoldia magna assessed as resistant isolates by CLSI agar dilution method in presence of clavulanate
Procedure, shortened: (§1)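 207 nonduplicate anaerobic blood isolates from patients with bloodstream infections at NTUH, collected January–December 2006. MICs were determined by agar dilution following CLSI guidelines. Inocula were applied with a Steers replicator onto supplemented Brucella blood agar and incubated 48 h at 35°C in an anaerobic chamber. MIC was the lowest concentration inhibiting growth. B. fragilis ATCC 25285, B. thetaiotaomicron ATCC 29741 and E. lentum ATCC 43055 served as controls in each run.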

[2] = test system: Bacteroides thetaiotaomicron; assay: Antibacterial activity against beta-lactamase producing Bacteroides thetaiotaomicron by CLSI agar dilution method in presence of clavulanate
Procedure, shortened: (§2)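 Agar dilution per CLSI guidelines on nonduplicate anaerobic bloodstream isolates collected at NTUH, January to December 2006. Isolates were spotted by Steers replicator onto supplemented Brucella blood agar and incubated anaerobically for 48 h at 35°C. MIC was the lowest drug concentration that inhibited growth. B. fragilis ATCC 25285, B. thetaiotaomicron ATCC 29741 and E. lentum ATCC 43055 were run as QC in each run.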

Fusobacterium mortiferum [3] = assay: Antibacterial activity against Fusobacterium mortiferum assessed as resistant isolates by CLSI agar dilution method in presence of clavulanate; procedure, shortened: as §1
Parvimonas micra [4] = assay: Antibacterial activity against beta-lactamase producing Micromonas micros assessed as susceptible isolates by CLSI agar dilution method in presence of clavulanate
Procedure, shortened: (§3)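 CLSI agar dilution MICs for anaerobic blood isolates (nonduplicate) collected from bloodstream-infection patients at a Taiwanese tertiary hospital, January–December 2006. Isolates were spotted by Steers replicator onto supplemented Brucella blood agar and incubated anaerobically for 48 h at 35°C. MIC was the lowest drug concentration inhibiting growth. Each run included B. fragilis ATCC 25285, B. thetaiotaomicron ATCC 29741 and E. lentum ATCC 43055 as quality-control strains.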

[5] = test system: Bacteroides thetaiotaomicron; assay: Antibacterial activity against beta-lactamase producing Bacteroides thetaiotaomicron assessed as resistant isolates by CLSI agar dilution method in presence of clavulanate; procedure, shortened: as §1
Phocaeicola vulgatus [6] = assay: Antibacterial activity against beta-lactamase producing Bacteroides vulgatus assessed as susceptible isolates by CLSI agar dilution method in presence of clavulanate; procedure, shortened: as §3
Prevotella bivia [7] = assay: Antibacterial activity against Prevotella bivia assessed as resistant isolates by CLSI agar dilution method in presence of clavulanate; procedure, shortened: as §1
Prevotella intermedia [8] = assay: Antibacterial activity against Prevotella intermedia assessed as resistant isolates by CLSI agar dilution method in presence of clavulanate; procedure, shortened: as §1
Parvimonas micra [9] = assay: Antibacterial activity against beta-lactamase producing Micromonas micros by CLSI agar dilution method in presence of clavulanate; procedure, shortened: as §3
Fusobacterium varium [10] = assay: Antibacterial activity against Fusobacterium varium assessed as resistant isolates by CLSI agar dilution method
Parvimonas micra [11] = assay: Antibacterial activity against beta-lactamase producing Micromonas micros by CLSI agar dilution method
Veillonella parvula = assay: Antibacterial activity against Veillonella parvula by CLSI agar dilution method
Phocaeicola vulgatus [12] = assay: Antibacterial activity against beta-lactamase producing Bacteroides vulgatus assessed as resistant isolates by CLSI agar dilution method
Bacteroides uniformis [13] = assay: Antibacterial activity against beta-lactamase producing Bacteroides uniformis by CLSI agar dilution method
Finegoldia magna [14] = assay: Antibacterial activity against beta-lactamase producing Finegoldia magna assessed as resistant isolates by CLSI agar dilution method
Finegoldia magna [15] = assay: Antibacterial activity against beta-lactamase producing Finegoldia magna assessed as susceptible isolates by CLSI agar dilution method
[16] = test system: Prevotella melaninogenica; assay: Antibacterial activity against Prevotella melaninogenica by CLSI agar dilution method in presence of Tazobactam; procedure, shortened: as §2
Fusobacterium varium [17] = assay: Antibacterial activity against Fusobacterium varium assessed as susceptible isolates by CLSI agar dilution method
[18] = test system: Prevotella melaninogenica; assay: Antibacterial activity against Prevotella melaninogenica assessed as susceptible isolates by CLSI agar dilution method
Phocaeicola vulgatus [19] = assay: Antibacterial activity against beta-lactamase producing Bacteroides vulgatus by CLSI agar dilution method in presence of Tazobactam; procedure, shortened: as §3
Fusobacterium nucleatum = assay: Antibacterial activity against Fusobacterium nucleatum by CLSI agar dilution method
Clostridium septicum [20] = assay: Antibacterial activity against beta-lactamase producing Clostridium septicum by CLSI agar dilution method
Prevotella bivia [21] = assay: Antibacterial activity against Prevotella bivia assessed as susceptible isolates by CLSI agar dilution method
Fusobacterium mortiferum [22] = assay: Antibacterial activity against Fusobacterium mortiferum assessed as resistant isolates by CLSI agar dilution method in presence of Tazobactam; procedure, shortened: as §1
Clostridium septicum [23] = assay: Antibacterial activity against beta-lactamase producing Clostridium septicum assessed as resistant isolates by CLSI agar dilution method
Prevotella buccae = assay: Antibacterial activity against Prevotella buccae by CLSI agar dilution method; conditions: Segatella buccae
[24] = test system: Peptoniphilus asaccharolyticus; assay: Antibacterial activity against beta-lactamase producing Peptoniphilus asaccharolyticus assessed as resistant isolates by CLSI agar dilution method in presence of Tazobactam; procedure, shortened: as §1
[25] = test system: Bacteroides thetaiotaomicron; assay: Antibacterial activity against beta-lactamase producing Bacteroides thetaiotaomicron by CLSI agar dilution method
Fusobacterium varium [26] = assay: Antibacterial activity against Fusobacterium varium assessed as susceptible isolates by CLSI agar dilution method in presence of Tazobactam; procedure, shortened: as §2
Bacteroides uniformis [27] = assay: Antibacterial activity against beta-lactamase producing Bacteroides uniformis assessed as susceptible isolates by CLSI agar dilution method in presence of Tazobactam; procedure, shortened: as §2
Phocaeicola vulgatus [28] = assay: Antibacterial activity against beta-lactamase producing Bacteroides vulgatus assessed as resistant isolates by CLSI agar dilution method in presence of Tazobactam; procedure, shortened: as §1
Prevotella intermedia [29] = assay: Antibacterial activity against Prevotella intermedia assessed as resistant isolates by CLSI agar dilution method
Fusobacterium varium [30] = assay: Antibacterial activity against Fusobacterium varium by CLSI agar dilution method in presence of Tazobactam; procedure, shortened: as §2
[31] = test system: Prevotella melaninogenica; assay: Antibacterial activity against Prevotella melaninogenica by CLSI agar dilution method
[32] = test system: Fusobacterium necrophorum; assay: Antibacterial activity against Fusobacterium necrophorum assessed as resistant isolates by CLSI agar dilution method
Clostridium tertium = assay: Antibacterial activity against beta-lactamase producing Clostridium tertium assessed as resistant isolates by CLSI agar dilution method in presence of Tazobactam; procedure, shortened: as §1
Bacteroides fragilis [33] = assay: Antibacterial activity against Bacteroides fragilis assessed as susceptible isolates by CLSI agar dilution method
[34] = test system: Clostridium paraputrificum; assay: Antibacterial activity against beta-lactamase producing Clostridium paraputrificum assessed as susceptible isolates by CLSI agar dilution method
Fusobacterium mortiferum [35] = assay: Antibacterial activity against Fusobacterium mortiferum assessed as susceptible isolates by CLSI agar dilution method in presence of Tazobactam; procedure, shortened: as §2
Bacteroides fragilis [36] = assay: Antibacterial activity against Bacteroides fragilis by CLSI agar dilution method

`CC1(C)S[C@@H]2[C@H](NC(=O)[C@H](N)c3ccc(O)cc3)C(=O)N2[C@H]1C(=O)O` [AMOXICILLIN] showed an Activity (Finegoldia magna [1]) of 3%, an MIC [2] of 4 µg/mL and an MIC50 [2] of 4 µg/mL. For the same compound, the MIC90 [2] was 32 µg/mL, the Activity (Fusobacterium mortiferum [3]) was 7% and the Activity (Parvimonas micra [4]) was 94%. The Activity [5] was 33%, the Activity (Phocaeicola vulgatus [6]) was 53% and the Activity (Prevotella bivia [7]) was 6%. For the same compound, the Activity (Prevotella intermedia [8]) was 6%, the MIC50 (Parvimonas micra [9]) was 0.25 µg/mL and the MIC90 (Parvimonas micra [9]) was 2 µg/mL.
With `CCN1CCN(C(=O)N[C@@H](C(=O)N[C@@H]2C(=O)N3[C@@H]2SC(C)(C)[C@@H]3C(=O)O)c2ccccc2)C(=O)C1=O` [PIPERACILLIN] the Activity (Fusobacterium varium [10]) was 10%, the MIC50 (Parvimonas micra [11]) was 0.12 µg/mL (≈ 0.232 µM) and the MIC90 (Parvimonas micra [11]) was 8 µg/mL (≈ 15.5 µM). The MIC (Veillonella parvula) was 1 µg/mL (≈ 1.93 µM), the Activity (Phocaeicola vulgatus [12]) was 65% and the MIC50 (Bacteroides uniformis [13]) was over 128 µg/mL. The MIC90 (Bacteroides uniformis [13]) was over 128 µg/mL, the Activity (Finegoldia magna [14]) was 3% and the Activity (Finegoldia magna [15]) was 97%. For the same compound, the MIC [16] was 0.03 µg/mL, the MIC50 [16] was 0.03 µg/mL and the MIC90 [16] was 1 µg/mL. It also gave an Activity (Fusobacterium varium [17]) of 90%, an Activity [18] of 71% and an MIC50 (Phocaeicola vulgatus [19]) of 8 µg/mL. The MIC90 (Phocaeicola vulgatus [19]) was 16 µg/mL, the MIC50 (Fusobacterium nucleatum) was 2 µg/mL (≈ 3.86 µM) and the MIC90 (Fusobacterium nucleatum) was 8 µg/mL (≈ 15.5 µM). It also gave an MIC50 (Clostridium septicum [20]) of 0.25 µg/mL (≈ 0.483 µM), an MIC90 (Clostridium septicum [20]) of 2 µg/mL (≈ 3.86 µM) and an Activity (Prevotella bivia [21]) of 71%. The Activity (Fusobacterium mortiferum [22]) was 0%, the Activity (Clostridium septicum [23]) was 0% and the MIC50 (Prevotella buccae) was 16 µg/mL (≈ 30.9 µM). It also gave an MIC90 (Prevotella buccae) of 128 µg/mL (≈ 247 µM), an Activity [24] of 0% and an MIC50 [25] of 32 µg/mL (≈ 61.8 µM). For the same compound, the MIC90 [25] was over 128 µg/mL, the Activity (Fusobacterium varium [26]) was 100% and the Activity (Bacteroides uniformis [27]) was 96%. It also gave an Activity (Phocaeicola vulgatus [28]) of 4%, an Activity (Prevotella intermedia [29]) of 22% and an MIC50 (Fusobacterium varium [30]) of 0.5 µg/mL. For the same compound, the MIC90 (Fusobacterium varium [30]) was 2 µg/mL, the MIC50 [31] was 16 µg/mL (≈ 30.9 µM) and the MIC90 [31] was 128 µg/mL (≈ 247 µM). For the same compound, the Activity [32] was 10%, the Activity (Clostridium tertium) was 0% and the Activity (Bacteroides fragilis [33]) was 62%. It also gave an Activity [34] of 100%, an Activity (Fusobacterium mortiferum [35]) of 100% and an MIC50 (Bacteroides fragilis [36]) of 8 µg/mL (≈ 15.5 µM). For the same compound, the MIC90 (Bacteroides fragilis [36]) was over 128 µg/mL.
